# Screening data from PubChem.
# SUMO Mot1 rescue: blocks SUMOylation pathway, rescuing yeast Mot1-301 growth; S. cerevisiae Mot1-301 growth rescue, ATP luminescence, 38.5C; percent above DMSO median, 100 means doubled; growth rescue, % at 18.8 µM; 320,000 tested, 1% active;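 active = every valid replicate shows activation above 250% relative to neutral control wells; inactive = the rest, any valid replicate at or below 250%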;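 note: OY570 slx delta 5 strain wells were the positive control but not used for scaling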
# A3A deaminase: blocks human APOBEC3A ssDNA deamination | 330,000 tested, 0.41% active | recombinant A3A, FAM/TAMRA ssDNA deamination fluorescence | AID 493011 | inhibition, % at 20 µM;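 active = at least 40% inhibition at 20 µM here, with at most 30% in a related deaminase screen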;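 note: plate controls were A3A with DMSO for no effect and wells lacking A3A enzyme for full effect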
# Target sequence (P31941 whole entry, looked up): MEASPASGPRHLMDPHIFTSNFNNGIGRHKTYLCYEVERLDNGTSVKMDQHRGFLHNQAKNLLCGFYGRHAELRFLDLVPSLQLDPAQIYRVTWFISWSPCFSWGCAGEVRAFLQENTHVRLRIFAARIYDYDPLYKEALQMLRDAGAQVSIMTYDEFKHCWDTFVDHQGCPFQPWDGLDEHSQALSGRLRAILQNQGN
# ARFGAP1 inh: rat ARFGAP1 inhibition. 360,000 tested, 0.26% active. Q62848. inhibition, % at 16.5 µM. AID 651572. Arfgap1-stimulated ARF1 GTP hydrolysis, GDP FP detection;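 active = inhibition above a per-plate limit, mean inhibition of low control wells plus 3 SD, cut at about 25% in these data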;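 note: 0% = DMSO wells with enzyme and 100% = wells lacking Arfgap1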
#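 System: truncated rat Arfgap1 GAP domain / Medium: HEPES-based buffer, pH 7.5 / Also added: N-terminally truncated human ARF1-GTP substrate / Incubation: enzyme reaction 120 min at 25 °C after 20 min preincubation / Measured by: FP of antibody-bound GDP Alexa 633 tracer, ex 620/em 688 nm / Replicates: singlicate, each compound tested once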
# C2C12 statin: suppression of simvastatin myotoxicity | 330,000 tested, 0.78% active | rescue of ATP level, % at 7.49 µM | C2C12 myotubes + simvastatin, ATP luminescence, 48 h; scaled: DMSO 0, geranylgeraniol control 100;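 active = mean ATP rescue above about 67%, or every replicate alone reaching that limit, limit read from the data, passing the limit was not always enough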;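 note: myotubes were challenged with 10 µM simvastatin during compound exposure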
# A3G deaminase: APOBEC3G (human) deaminase inhibition; inhibition, % at 20 µM; 330,000 tested, 0.28% active; Q9HC16; recombinant A3G, ssDNA deamination FAM/TAMRA fluorescence;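 active = inhibition of at least 40% at 20 µM, with no more than 30% in the related APOBEC3A deaminase screen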;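 note: plate controls were DMSO wells with A3G for no effect and wells lacking A3G enzyme for full effect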
# ASAP1 inh: ASAP1 ArfGAP inhibition | Q9ULH1 | ASAP1-stimulated ARF1 GTP hydrolysis, GDP FP detection | inhibition, % at 16.5 µM | 360,000 tested, 0.19% active | AID 624377; in the data active = inhibition above about 25%;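 note: 0% = vehicle with enzyme and substrate and 100% = no enzyme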
# ARFGAP1 confirm: rat ARFGAP1 inhibition, confirmed | 890 tested, 30% active | shares compounds with ARFGAP1 inh | inhibition, % at 16.5 µM | ARFGAP1-stimulated ARF1 GTP hydrolysis, GDP tracer FP;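 active = average inhibition over triplicates above the hit cutoff set in the earlier primary screen, cut at about 25% in these data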;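 note: 0% = Arfgap1 plus ARF1-GTP with DMSO and 100% = wells lacking Arfgap1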
# Target sequence (Q62848 whole entry, looked up): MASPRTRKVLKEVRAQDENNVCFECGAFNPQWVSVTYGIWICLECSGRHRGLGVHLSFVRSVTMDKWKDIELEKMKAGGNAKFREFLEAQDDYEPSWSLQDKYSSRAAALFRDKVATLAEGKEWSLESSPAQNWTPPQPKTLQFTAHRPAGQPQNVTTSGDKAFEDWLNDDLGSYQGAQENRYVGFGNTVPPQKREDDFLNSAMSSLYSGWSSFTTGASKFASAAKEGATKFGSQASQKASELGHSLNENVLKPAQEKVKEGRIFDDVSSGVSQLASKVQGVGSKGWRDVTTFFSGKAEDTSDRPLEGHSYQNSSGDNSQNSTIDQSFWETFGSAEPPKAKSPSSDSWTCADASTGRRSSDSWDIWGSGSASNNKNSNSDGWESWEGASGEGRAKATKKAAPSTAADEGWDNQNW
# * hit, by the source's call; . = no result given. Most compounds without a hit are left out; they make up all but 2.1% or so of the library.
SMILES,SUMO Mot1 rescue,A3A deaminase,ARFGAP1 inh,C2C12 statin,A3G deaminase,ASAP1 inh,ARFGAP1 confirm
O=C(Nc1nc(-c2cccc3ccccc23)cs1)c1ccc2c(c1)S(=O)(=O)c1ccccc1C2=O,133,-1,34*,-42,-3,-8,0
CC(C)NC(=O)N(C)C[C@H]1Oc2ncc(C#CCC3CCCC3)cc2C(=O)N([C@@H](C)CO)C[C@H]1C,.,.,.,-1,.,.,.
C[C@@H]1CN([C@@H](C)CO)C(=O)Cc2cc(NS(=O)(=O)c3cn(C)cn3)ccc2O[C@@H]1CN(C)C(=O)Nc1ccc(F)cc1,.,.,.,9,.,.,.
Cc1nnc2ccc(-c3cccc(NC(=O)c4ccc(Cl)nc4)c3)nn12,-29,2,27*,-6,-3,9,2
C[C@H](CO)N1C[C@H](C)[C@H](CN(C)Cc2cncnc2)Oc2cc(-c3cccnc3)ccc2S1(=O)=O,.,.,.,4,.,.,.
Cc1cccc(Nc2nc(-c3ccc4c(c3)OCCO4)cs2)c1,.,2,26*,-26,1,17,2
O=C(C[C@H]1C[C@@H]2c3cc(NC(=O)NC4CCCC4)ccc3O[C@@H]2[C@@H](CO)O1)NCc1ccc(Cl)cc1,.,.,.,6,.,.,.
CC(=O)N(CCc1ccccc1)Cc1cc2cc(C)ccc2[nH]c1=O,6,18,12,12,2,7,.
CO[C@H]1CN(C)C(=O)c2ccc(NC(=O)C3CCCCC3)cc2OC[C@@H](C)N(C(=O)c2ccccc2)C[C@H]1C,.,.,.,-10,.,.,.
C[C@H](CO)N1C[C@H](C)[C@H](CN(C)Cc2ccc(C(=O)O)cc2)Oc2ccc(NC(=O)CCC(F)(F)F)cc2CC1=O,.,.,.,-11,.,.,.
CCOc1cc2nc(-c3ccc(OC)c(OC)c3)nc(N3CCOCC3)c2cc1OC,.,3,26*,.,5,2,14
Cc1nc(CSc2ccc(Cl)cc2)cc(N2CC(C)OC(C)C2)n1 (centres undefined),-4,-2,25*,107*,-5,-10,5
CC(C)C(=O)Nc1cc2c3c(c1)CCC(=O)N3CCC2,-3,-1,25*,-1,-3,-13,-9
CCn1c(CNC(=O)c2cccs2)nnc1SCC(=O)Nc1ccc(Cl)cc1,.,-1,31*,6,-5,2,-3
COC(=O)c1c(C)[nH]c(C)c1-c1ccccc1,-10,-6,25*,2,-6,10,7
CSc1nsc(/C=C/Nc2ccc(F)cc2)c1C#N,-6,1,3,.,-13,4,.
COc1nnc(-c2ccc(N3CCOCC3)c(NC(=O)c3ccccc3)c2)c2ccccc12,12,0,41*,-11,-2,1,3
Fc1ccc(Nc2ccnc(Nc3ccc(F)cc3)n2)cc1,-10,1,25*,.,3,7,24
CN1c2ccc(C#Cc3cccnc3)cc2[C@H]2[C@H](CCN2C(=O)Nc2cc(F)ccc2F)[C@@H]1CO,.,.,.,-27,.,.,.
O=C(CCc1ccccc1)Nc1cccnc1,159,1,-7,4,-2,3,.
COc1ccc2c(c1)C(c1ccc(C)o1)=NNC(c1cccnc1)=N2,93,1,25*,3,-7,-6,1
CCCCCCCCN1C(=O)[C@H](CC(=O)NCc2ccccc2)C[C@@]2(C(=O)OCC)CCC=C12,.,.,28*,.,.,7,4
O=C(c1cc2c(s1)CCCC2)N1CCN(Cc2ccc3c(c2)OCO3)CC1,163,1,-2,.,-10,-6,.
COc1ccccc1OCC(=O)OCC(=O)NCCN1C(=O)CSC1=O,-4,0,-15,.,-1,-3,.
O=C(NCCc1ccncc1)[C@@H]1[C@@H](CO)[C@@H]2Cn3c(ccc(-c4ccc(F)cc4)c3=O)[C@H]1N2,.,.,.,-24,.,.,.
SMILES,SUMO Mot1 rescue,A3A deaminase,ARFGAP1 inh,C2C12 statin,A3G deaminase,ASAP1 inh,ARFGAP1 confirm
O=C(NC(=S)Nc1ccc(F)c([N+](=O)[O-])c1)c1ccccc1F,0,-3,0,.,-8,10,.
CC(C)NC(=O)c1ccccc1NC(=O)CN(c1ccc2c(c1)OCO2)S(C)(=O)=O,7,4,30*,8,-5,-13,3
COc1cccc(C(=O)NNC(=O)c2ccccc2)c1,-6,2,-4,-6,10,-1,.
O=[N+]([O-])c1ccc(C=NNC(=S)Nc2ccc(F)cc2)cc1,.,.,10,-5,.,6,.
COc1cc([C@@H]2CC=C(C(=O)O)[C@H](c3ccc(F)cc3)N2S(=O)(=O)c2ccc(C)cc2)cc(OC)c1OC,-2,-3,5,2,-9,-6,.
CSCC[C@H](NC(=O)OCc1ccccc1)C(=O)O,66,1,5,-3,2,1,.
NC(=O)c1ccc(N=C2C(=O)Nc3ccc([N+](=O)[O-])cc32)cc1,-3,-3,37*,.,-8,40*,9
C[C@@H]1CN([C@@H](C)CO)C(=O)c2cc(-c3cccnc3)cnc2O[C@H]1CN(C)C(=O)C1CCOCC1,.,.,.,-2,.,.,.
CCOC(=O)C(C)(C)N(Cc1cccc(C)c1)S(=O)(=O)c1cccc([N+](=O)[O-])c1,12,-1,35*,.,-6,-11,1
CCOc1ccccc1C(=O)N(CN1CCCC1=O)c1cccc(Cl)c1,-2,-4,38*,.,9,13,7
COc1ccc(CN2C[C@@H](C)[C@H](OC)CN(C)C(=O)c3cc(NC(=O)C4CC4)ccc3OC[C@H]2C)cc1,.,.,.,20,.,.,.
COc1ccccc1NC(=O)Cc1csc(NC(=S)Nc2ccc(C)cc2)n1,-6,-2,27*,-4,-2,12,9
C[C@H](CO)N1C[C@H](C)[C@@H](CN(C)Cc2cncnc2)Oc2cc(C#C[C@@H](C)O)ccc2S1(=O)=O,.,.,.,17,.,.,.
O=C(N/N=C/C(Cl)=C/c1ccccc1)c1ccc2c(c1)OCO2,23,-4,29*,-4,-10,23,36*
C[C@@H]1CN([C@H](C)CO)C(=O)c2cc(NC(=O)NC3CCCCC3)ccc2O[C@@H](C)CCCCO[C@@H]1CN(C)CC1CCCCC1,.,.,.,-39,.,.,.
CS(=O)(=O)Nc1ccc2c(c1)[C@@H]1C[C@@H](CC(=O)NCc3ccc(Cl)cc3)O[C@H](CO)[C@@H]1O2,.,.,.,0,.,.,.
O=C(NCc1ccccc1Cl)c1ccc(NC2=NC3CS(=O)(=O)CC3S2)cc1 (centres undefined),-7,-5,27*,3,-5,9,0
